Reference: ChEMBL document CHEMBL3124889, “Synthesis, spectroscopic, and photophysical characterization and photosensitizing activity toward prokaryotic and eukaryotic cells of porphyrin-magainin and -buforin conjugates” (J Med Chem, 2014)
pIC50: −log10 of the molar value. Calls of active or inactive are those of the source. No cut-off for these calls is given here. Where a SMILES comes first, the peptide text is derived from it. [ ]: non-standard residue; d: D form. The star is where a group is joined. Benzoyl(4-TriPhPorphyrinyl) = O=C(c1ccc(-c2c3nc(c(-c4ccccc4)c4ccc([nH]4)c(-c4ccccc4)c4nc(c(-c5ccccc5)c5ccc2[nH]5)C=C4)C=C3)cc1)*; X1 = C[n+]1ccc(-c2c3nc(c(-c4cc[n+](C)cc4)c4ccc([nH]4)c(-c4cc[n+](C)cc4)c4nc(c(-c5ccc(C(=O)*)cc5)c5ccc2[nH]5)C=C4)C=C3)cc1; His(π-Me) = Cn1cncc1C[C@H](N)C(=O)O

What was measured:
[1] = Photoinactivation of human HFFF2 cells incubated for 60 mins followed by irradiated with 13.5 J cm'-2 of blue light; format: cell-based; details: HFFF2, light or radiation study, 1 h
[2] = Drug uptake in human HFFF2 cells assessed as increase in red fluorescence at 5 uM incubated for 60 to 3 hrs mins followed by irradiated with 13.5 J cm'-2 of blue light by fluorescence microscopic analysis; format: ADME, cell-based; details: hfff2, 5 µM
[3] = Drug uptake in human HFFF2 cells assessed as increase in red fluorescence at 5 uM incubated for 60 to 3 hrs mins followed by irradiated with 13.5 J cm'-2 of blue light by flow cytometry; format: ADME, cell-based; details: hfff2, 5 µM
[4] = Drug uptake in human HFFF2 cells in assessed as increase in red fluorescence at 5 uM incubated for 60 to 3 hrs mins by flow cytometry; format: ADME, cell-based; details: hfff2, 5 µM
[5] = Drug uptake in human HFFF2 cells assessed as increase in red fluorescence at 5 uM incubated for 60 to 3 hrs mins followed by irradiated with 13.5 J cm'-2 of blue light measured after drug washout by flow cytometry; format: ADME, cell-based; details: hfff2, 5 µM
Escherichia coli [6] = assay: Photoinactivation of Escherichia coli ATCC 25922 assessed as log reduction of CFU at 5 uM incubated for 60 mins followed by irradiated with 13.5 J cm'-2 of blue light measured after drug washout; format: functional
Method in brief: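 Overnight BHI cultures (37 °C, stationary phase) washed and resuspended in PBS pH 7.3 at ~2 × 10^7 cells/mL. Incubated with increasing PS concentrations for 60 min in the dark at room temperature. Serial 10-fold dilutions plated in duplicate on BHI agar for CFU; at least three independent experiments.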

Staphylococcus aureus [7] = assay: Photoinactivation of methicillin-resistant Staphylococcus aureus ATCC BAA-44 at 0.5 to 1 uM incubated for 60 mins followed by irradiated with 13.5 J cm'-2 of blue light; format: functional, organism-based
Method in brief: (§1)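 Stationary-phase overnight BHI cultures (37 °C) were washed and resuspended in PBS (pH 7.3) at ~2 × 10^7 cells/mL, then incubated with PS in the dark at rt for 60 min. Suspensions were left unwashed or washed three times with PBS. They were irradiated with blue light (390–460 nm, 15.2 mW cm−2) to 13.5 J cm−2. Serial 10-fold dilutions were plated in duplicate on BHI agar and cfu counted after overnight growth at 37 °C. Experiments were repeated at least three times.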

Escherichia coli [8] = assay: Photoinactivation of Escherichia coli ATCC 25922 assessed as log reduction of CFU at 15 uM incubated for 60 mins followed by irradiated with 13.5 J cm'-2 of blue light measured after drug washout; format: functional; method in brief: as §1
Staphylococcus aureus [9] = assay: Drug uptake in methicillin-resistant Staphylococcus aureus ATCC BAA-44 assessed as increase in red fluorescence at 1.5 uM incubated for 60 mins measured after drug washout by flow cytometry; format: ADME, organism-based; details: in vivo, 1 h
Method in brief: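 Stationary-phase overnight BHI cultures (37 °C) were washed twice and resuspended in PBS (pH 7.3) at ~2 × 10^7 cells/mL. They were then analysed by flow cytometry for cell-associated red porphyrin fluorescence, either unwashed or after three PBS washes (10 000g, 5 min). Cells without PS set the background fluorescence.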

[10] = Photoinactivation of human HFFF2 cells at 5 uM incubated for 60 mins followed by irradiated with 13.5 J cm'-2 of blue light; format: cell-based; details: hfff2, 1 h
Method in brief: (§2)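 HFFF2 fibroblasts were grown in DMEM with 10% FBS at 37 °C and 5% CO2, seeded at 7 × 10^3 cells/well and grown 48 h. Cells were incubated 60 min in the dark with PS in medium with 3% FBS, washed twice with PBS containing Ca2+/Mg2+, and irradiated in PBS with 13.5 J cm−2 of blue light. After 24 h in 10% FBS medium, viability was read by MTS (1.5 h, A492) as % of untreated control.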

[11] = Photoinactivation of human HFFF2 cells at 3 uM incubated for 60 mins followed by irradiated with 13.5 J cm'-2 of blue light; format: cell-based; details: hfff2, 1 h; method in brief: as §2
Escherichia coli [12] = assay: Drug uptake in Escherichia coli ATCC 25922 assessed as increase in red fluorescence at 5 uM incubated for 60 mins by flow cytometry; format: ADME, organism-based; details: in vivo, 1 h
Method in brief: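 Stationary-phase cells grown overnight in BHI at 37 °C, washed twice, resuspended in PBS pH 7.3 at ~2 × 10^7 cells/mL. Exposed to PS in the dark at room temperature for 60 min, then analysed directly or after three PBS washes (centrifugation at 10 000g for 5 min). Read-out is cell-associated porphyrin red fluorescence by flow cytometry; background taken from cells without PS.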

[13] = Drug uptake in human HFFF2 cells assessed as increase in red fluorescence at 5 uM incubated for 60 mins followed by irradiated with 13.5 J cm'-2 of blue light by flow cytometry; format: ADME, cell-based; details: hfff2, 1 h
[14] = Solubility of the compound in water; format: physicochemical; details: buffer

Compound | pIC50 [1] | Drug uptake [2] | Drug uptake [3] | Drug uptake [4] | Drug uptake [5] | Activity (Escherichia coli [6]) | Activity (Staphylococcus aureus [7]) | CFU/ml (Escherichia coli [8]) [log reduction] | Drug uptake (Staphylococcus aureus [9]) | Activity [10] | Activity [11] | Drug uptake (Escherichia coli [12]) | Drug uptake [13] | solubility [14]
CC[C@H](C)[C@H](NC(=O)[C@H](Cc1ccc(O)cc1)NC(=O)[C@@H](NC(=O)[C@@H]1CCCN1C(=O)[C@H](CCCNC(=N)N)NC(=O)[C@H](CC(N)=O)NC(=O)[C@H](CC(N)=O)NC(=O)CNC(=O)c1ccc(-c2c3nc(c(-c4ccccc4)c4ccc([nH]4)c(-c4ccccc4)c4nc(c(-c5ccccc5)c5ccc2[nH]5)C=C4)C=C3)cc1)C(C)C)C(=O)N1CCC[C@H]1C(=O)N[C@@H](CCC(N)=O)C(=O)N1CCC[C@H]1C(=O)N[C@@H](CCCNC(=N)N)C(=O)N1CCC[C@H]1C(=O)N1CCC[C@H]1C(=O)N[C@@H](Cc1cnc[nH]1)C(=O)N1CCC[C@H]1C(=O)N[C@@H](CCCNC(=N)N)C(=O)N[C@@H](CC(C)C)C(=O)O ({Benzoyl(4-TriPhPorphyrinyl)}-GNNRPVYIPQPRPPHPRL-OH) | 7.68 | Active | Active | Active | Active |  |  |  |  |  |  |  |  | 
CC[C@H](C)[C@H](NC(=O)[C@H](Cc1ccc(O)cc1)NC(=O)[C@@H](NC(=O)[C@@H]1CCCN1C(=O)[C@H](CCCNC(=N)N)NC(=O)[C@H](CC(N)=O)NC(=O)[C@H](CC(N)=O)NC(=O)CNC(=O)c1ccc(-c2c3nc(c(-c4cc[n+](C)cc4)c4ccc([nH]4)c(-c4cc[n+](C)cc4)c4nc(c(-c5cc[n+](C)cc5)c5ccc2[nH]5)C=C4)C=C3)cc1)C(C)C)C(=O)N1CCC[C@H]1C(=O)N[C@@H](CCC(N)=O)C(=O)N1CCC[C@H]1C(=O)N[C@@H](CCCNC(=N)N)C(=O)N1CCC[C@H]1C(=O)N1CCC[C@H]1C(=O)N[C@@H](Cc1cncn1C)C(=O)N1CCC[C@H]1C(=O)N[C@@H](CCCNC(=N)N)C(=O)N[C@@H](CC(C)C)C(=O)O (X1-GNNRPVYIPQPRPP[His(π-Me)]PRL-OH) | 8.05 | Not Active | Active | Active | Active |  |  |  |  |  |  |  |  | 
C[n+]1ccc(-c2c3nc(c(-c4cc[n+](C)cc4)c4ccc([nH]4)c(-c4ccc(C(=O)O)cc4)c4ccc([nH]4)c(-c4cc[n+](C)cc4)c4nc2C=C4)C=C3)cc1 | 6.64 | Not Active | Active | Active | Active | Active | Active | 1 | Not Active | Toxic | Toxic | Not Active | Active | 
O=C(O)c1ccc(-c2c3nc(c(-c4ccccc4)c4ccc([nH]4)c(-c4ccccc4)c4nc(c(-c5ccccc5)c5ccc2[nH]5)C=C4)C=C3)cc1 | 5.90 | Not Active | Active | Active | Active |  |  |  | Not Active | Toxic | Toxic | Not Active | Active | Insoluble
